Activity calls are given as the source filed them. The calls are words filed in the database; no cut-off is given here.
Columns and labels:
[1] = Drug metabolism assessed as GSTpi (unknown origin) mediated compound fluorescence activation at 1 uM in presence of 100 uM Na2S by HPLC analysis; assay type: ADME; conditions: human
Procedure, shortened: (§1)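 Selectivity test: compound (1 µM) with catalytic GSTπ and each analyte in water with 1% (v/v) DMSO at pH 4.0, 37 °C for 0.5 h. Analytes were cations at 1 mM; amino acids, vitamin C, Na2S and GSH at 100 µM. Readout was fluorescence emission spectra (excitation 440 nm, recorded 450–650 nm).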

HT-29 [2] = assay: Antitumor activity against human HT-29 cells xenografted in nude BALB/c mouse assessed as reduction in tumor volume at 20 mg/kg, ip dosed every day for 21 days; assay type: functional, organism-based
HT-29 [3] = assay: Induction of apoptosis in human HT-29 cells assessed as reduction in Bcl2 protein level incubated for 72 hrs by Western blot analysis; assay type: functional, cell-based
Procedure, shortened: (§2)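 HT29 cells (1.5×10^5/mL) were treated for 72 h and lysed. Lysate (0.05 mg/lane) was run on 12% SDS-PAGE and transferred to nitrocellulose. After blocking in 5% non-fat milk, blots were probed for Bax, Bcl-2, cleaved caspase-3, cleaved PARP, LC3, p62 and beclin-1. Levels were normalised to β-actin, and means ± SD taken from three independent assays.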

HT-29 [4] = assay: Induction of apoptosis in human HT-29 cells assessed as increase in Bax protein level incubated for 72 hrs by Western blot analysis; assay type: functional, cell-based; procedure, shortened: as §2
[5] = Toxicity in ICR mouse assessed as induction of abnormality in eating behavior at 240 mg/kg, ip for 14 days; assay type: organism-based; conditions: in vivo, 336 h
Procedure, shortened: (§3)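 Female ICR mice (n = 10 per group) given a single intraperitoneal dose at 240.0, 300.0, 375.0, 468.8 or 585.9 mg/kg, or vehicle. Deaths recorded at 1 h, 4 h and daily through day 14. Body weight, drinking, eating and activity observed for abnormality; LD50 derived from mortality.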

[6] = Cytotoxicity against human CCD-841 cells by MTT assay; assay type: cell-based
Procedure, shortened: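 MTT assay. Cells were grown in DMEM/RPMI 1640 with 10% FBS, penicillin and streptomycin at 37 °C under 5% CO2. After a PBS wash, cells got 0.5 mg/mL MTT for 3 h at 37 °C. Formazan was dissolved in DMSO and absorbance read at 570 nm. Inhibition was expressed as a percentage and IC50 calculated. Means ± SD come from three separate experiments.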

[7] = Toxicity in BALB/c mouse xenografted with human hT-29 cells assessed as effect on body mass at 20 to 40 mg/kg, ip dosed every day for 21 days; assay type: organism-based; conditions: in vivo, 504 h
Procedure, shortened: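 Female BALB/c nude mice, 5-6 weeks old, inoculated subcutaneously with 1×10^6 HT29 cells. At tumor volume 100 mm³, animals randomized to compound or saline, given intraperitoneally every day for 21 days. Body weight recorded every three days; animals euthanized at 20% weight loss. Tumor volume = ½(L×W²) from caliper measurements; tumors excised and weighed at the end.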

[8] = Toxicity in ICR mouse assessed as induction of abnormality in drinking behavior at 240 mg/kg, ip for 14 days; assay type: organism-based; conditions: in vivo, 336 h; procedure, shortened: as §3
[9] = Drug uptake in human HT-29 cells at 1 uM measured within 10 mins by confocal fluorescence microscopy; assay type: ADME, cell-based; conditions: ht-29, 10 min
Procedure, shortened: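 Cells were seeded at 2×10^5 in glass-bottom dishes and allowed to attach. Medium was then replaced with DMEM containing 1 µM compound. Confocal images were taken every minute for 60 min with a 40× water objective, 405 nm laser and 480–530 nm filter. Intracellular fluorescence intensity was quantified.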

HT-29 [10] = assay: Induction of apoptosis in human HT-29 cells at 1 uM incubated for 72 hrs by FITC-AnnexinV/PI staining based flow cytometry relative to control; assay type: functional
Procedure, shortened: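 HT29 cells were cultured 12 h, then exposed to compound (0.4, 1.0, 2.5 µM) or vehicle for 72 h. Harvested cells were stained with Annexin V and PI, and apoptotic cell percentages measured by flow cytometry. Means ± SD come from three separate experiments.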

[11] = Drug metabolism assessed as GSTalpha (unknown origin) mediated 1-(3,4,5-trimethoxyphenyl)-9H-pyrido[3,4-b]indol-3-amine formation at 40 uM in presence of 0.8 mM GSH by HPLC analysis; assay type: ADME; conditions: human
Procedure, shortened: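 HPLC measurement of amine release after incubating compound (40 µM) with GSH (0.8 mM) and GSTπ or GSTα at 0.03 µg/ml.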

[12] = Toxicity in ICR mouse assessed as induction of animal survival rate at 300 mg/kg, ip measured after 14 days; assay type: organism-based; conditions: in vivo
Procedure, shortened: (§4)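 Female ICR mice, randomised, n = 10 per group. Single intraperitoneal dose of 240.0, 300.0, 375.0, 468.8 or 585.9 mg/kg, or vehicle. Deaths recorded at 1 h, 4 h, days 1–4 and days 5–14. Body weight, drinking, eating and activity observed over 14 days. Survival percentage taken on day 14; LD50 derived from the dose–mortality data.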

[13] = Toxicity in ICR mouse assessed as induction of animal death at 240 to 585.9 mg/kg, ip measured after 1 hr; assay type: organism-based; conditions: in vivo; procedure, shortened: as §4
[14] = Drug metabolism assessed as GSTpi (unknown origin) mediated compound fluorescence activation at 1 uM in presence of 1 mM Fe2+ by HPLC analysis; assay type: ADME; conditions: human; procedure, shortened: as §1
[15] = Toxicity in ICR mouse assessed as induction of animal death at 240 to 300 mg/kg, ip measured after 4 days; assay type: organism-based; conditions: in vivo, 96 h; procedure, shortened: as §4
HT-29 [16] = assay: Antitumor activity against human HT-29 cells xenografted in nude BALB/c mouse assessed as reduction in tumor weight at 40 mg/kg, ip dosed every day for 21 days relative to control; assay type: functional; design: scale not given: the % may be the effect or the level left
[17] = Drug metabolism assessed as GSTpi (unknown origin) mediated compound fluorescence activation at 1 uM in presence of 100 uM vitamin C by HPLC analysis; assay type: ADME; conditions: human; procedure, shortened: as §1
[18] = Toxicity in ICR mouse assessed as induction of animal death at 240 to 468.8 mg/kg, ip measured after 5 to 14 days; assay type: organism-based; conditions: in vivo; procedure, shortened: as §4
[19] = Drug metabolism assessed as GSTpi (unknown origin) mediated compound fluorescence activation at 1 uM in presence of 1 mM Al3+ by HPLC analysis; assay type: ADME; conditions: human; procedure, shortened: as §1
[20] = Drug metabolism assessed as GSTpi (unknown origin) mediated compound fluorescence activation at 1 uM in presence of 100 uM alanine by HPLC analysis; assay type: ADME; conditions: human; procedure, shortened: as §1
HT-29 [21] = assay: Induction of apoptosis in human HT-29 cells assessed as increase in cleaved caspase-3 protein level incubated for 72 hrs by Western blot analysis; assay type: functional, cell-based; procedure, shortened: as §2
[22] = Toxicity in ICR mouse assessed as induction of animal survival rate at 375 mg/kg, ip measured after 14 days; assay type: organism-based; conditions: in vivo; procedure, shortened: as §4
[23] = Drug metabolism assessed as GSTpi (unknown origin) mediated compound fluorescence activation at 1 uM in presence of 1 mM Cu2+ by HPLC analysis; assay type: ADME; conditions: human; procedure, shortened: as §1
[24] = Drug localization in tumor of intra-operative mouse xenografted with human HT-29/Luc cells at 40 mg/kg, iv measured after 1 hrs post dose by fluorescence imaging assay; assay type: ADME, organism-based, Neoplasm; conditions: in vivo
Procedure, shortened: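 Mice carrying subcutaneous HT29 tumours (1×10^6 cells, grown 3–4 weeks) received 40 mg/kg iv. They were imaged under 1% pentobarbital at 0, 1, 2, 4, 8 and 24 h post-injection (465 nm excitation filter, GFP emission filter). Excised tumours and major organs were then imaged ex vivo.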

COc1cc(-c2nc(NC(=O)OCC3=CCCCC3=O)cc3c2[nH]c2ccccc23)cc(OC)c1OC
Drug metabolism [1]: Metabolite_Notdetected
Activity (HT-29 [2]): Active
Activity (HT-29 [3]): Dose-dependent effect
Activity (HT-29 [4]): Dose-dependent effect
Activity [5]: Non-Toxic
IC50 [6]: 23.4 µM
Activity [7]: Non-Toxic
Activity [8]: Non-Toxic
Drug uptake [9]: Active
Activity (HT-29 [10]): 36.8%
Drug metabolism [11]: Metabolite_Notdetected
survival at 336 h [12]: 100%
Activity [13]: Non-Toxic
Drug metabolism [14]: Metabolite_Notdetected
Activity [15]: Non-Toxic
Activity (HT-29 [16]): 67.7%
Drug metabolism [17]: Metabolite_Notdetected
Activity [18]: Non-Toxic
Drug metabolism [19]: Metabolite_Notdetected
Drug metabolism [20]: Metabolite_Notdetected
Activity (HT-29 [21]): Dose-dependent effect
survival at 336 h [22]: 80%
Drug metabolism [23]: Metabolite_Notdetected
Drug uptake [24]: Active

Reference: ChEMBL document CHEMBL4622976, “Development of pH/Glutathione-Responsive Theranostic Agents Activated by Glutathione S-Transferase π for Human Colon Cancer” (J Med Chem, 2020)
